The structures appear in SMILES notation.

Experiment [1] deals with GABA-A receptor; anion channel. In words: Binding affinity against benzodiazepine receptor (BzR) in rat cortical membranes determined by competition experiments with radiolabeled [3H]flunitrazepam (Fnz). Format: cell membranes.
Experiment [2] deals with GABA A receptor alpha-3/beta-2/gamma-2 (Rattus norvegicus) (UniProt P18508+P20236+P63138). The experiment in a line: In vitro efficacy as change in chloride current against GABA-A alpha-3-beta-2-gamma-2 subunit expression. It is filed as functional.
Experiment [3] addresses GABA-A receptor; anion channel (Rattus norvegicus) (UniProt O09028+P15431+P18506+P18508+P19969+P20236+P23574+P23576+P28471+P28473+P30191+P62813+P63079+P63138+Q91ZM7+Q9ES14).
Experiment [4] concerns Rattus norvegicus. In words: Ability to antagonize metrazole-induced seizures (clonic and tonic) in rats after intraperitoneal injection. As to conditions: ip.
Experiment [5] is filed under the species Mus musculus. In words: Compound was tested for acute electroshock physical dependence activity (drug MA50/V122 MA50); Active. Format: functional. Put shortly:
(§1)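 Male CF-1 mice, 10/group, dosed sc twice daily for 3 days (0800, then 2 times that dose at 1600). Flumazenil 2.5 mg/kg iv in 5% aqueous N,N-dimethylacetamide given 24 h after the last dose. 5 min later electroshock seizure threshold estimated by up-down method (0.05 log steps; transpinnal 0.6 ms pulses, 100 Hz, 0.2 s). Comparison is against a saline-treated, flumazenil-injected control group.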

For experiment [6], the species on record is Mus musculus. The experiment in a line: Antagonism of benzodiazepine traction in mice. It is filed as functional. Put shortly:
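Male CF-1 mice given triazolam 1 mg/kg ip together with test compound ip, starting at 100 mg/kg, in 0.25% aqueous methyl cellulose. Dose-response run on 0.5 log scale. Loss of traction scored 15 min later. Absence of the expected loss marks antagonism. ED50 taken from lower doses.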

For experiment [7], the species on record is Mus musculus. The experiment in a line: Compound was tested for Acute electroshock physical dependence activity (drug MA50/V122 MA50); No significant activity. It is filed as functional. Put shortly: as §1
The species entered for experiment [8] is Mus musculus. In words: Compound was tested for ethanol potentiation expressed as the loss of traction response (muscle relaxation). Format: functional. Put shortly:
(§2)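 Male CF-1 mice given 50% aqueous ethanol orally (7.5 mL/kg) plus test compound sc in 0.25% aqueous methyl cellulose (10 mL/kg). Tested 30 min later. Traction: hindlimb placed on wire within 10 s when suspended by forepaws. Righting: rolls onto feet within 10 s when released on its back. Six mice per dose; ED50s determined.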

For experiment [9], the species on record is Mus musculus. In words: Compound was tested for ethanol potentiation expressed as loss of righting reflex (anesthesia). Format: functional. Put shortly: as §2

As for `COc1ccc(-c2ncn3c2c(=O)n(C(C)C)c2c(C)cccc23)cc1`, the Ki (usually the dissociation constant of the complex between target and ligand, obtained from inhibition or displacement) in experiment [1] was 0.0497 µM. For the same compound, in experiment [2], the Cl - current change came out at 1.3. Moreover, in experiment [3], the TBPS shift came out at 0.92. Besides, it took a dose of 3.1 mg/kg to reach the 50% effect level in [4] (ED50).
For `COc1cccc(-c2ncn3c2c(=O)n(C(C)C)c2ccccc23)c1`, in that order: 0.207 µM, 0.12, 0.24 and above 50 mg/kg.
In the case of `Cc1cccc2c1n(C(C)C)c(=O)c1c(-c3ccc(F)cc3)ncn12`, in experiment [1], affinity was put at a Ki of 0.126 µM. In experiment [2], this compound registered a Cl - current change of 1.7. In experiment [3], the TBPS shift was 1.83. For the same compound, the ED50 – broadly, the midpoint of the dose-response relation – in [4] was determined as 2.6 mg/kg.
As to `COc1ccc(-c2ncn3c2CN(C(=O)N2CC(C)N(C)C(C)C2)c2ccccc2-3)cc1` (stereo not drawn), affinity in experiment [1] was put at a Ki of 0.00416 µM. This compound came in with an Activity in [5] of 0.6. Also, the ED50 in [6] is above 30 mg/kg; in [4], 0.8 mg/kg. For the same compound, the TBPS shift in experiment [3] amounted to 0.27.
Take `CC(C)n1c(=O)c2c(-c3cccc(C(F)(F)F)c3)ncn2c2ccccc21`: the inhibition constant (Ki) in experiment [1] is 0.188 µM. In addition, the Cl - current change in experiment [2] was 0.03. In addition, the TBPS shift in [3] is 0.45. In [4], this compound displayed an ED50 above 50 mg/kg.
With `CC(C)n1c(=O)c2c(-c3ccc(C(F)(F)F)cc3)ncn2c2ccccc21`, the Ki in [1] is above 10 µM. The compound also had a Cl - current change in experiment [2] of 0.36. For the same compound, the TBPS shift in experiment [3] is 0.36.
`CC(C)n1c(=O)c2c(-c3ccc(F)cc3)ncn2c2cccc(Cl)c21`: the Ki in experiment [1] is 0.0146 µM. The Cl - current change in experiment [2] was determined as 3.4. In addition, the TBPS shift in experiment [3] is 2.04. This compound also gave an ED50 in [4] of 0.9 mg/kg.
Regarding `CC(C)n1c(=O)c2c(-c3ccc(F)cc3)ncn2c2ccccc21`, the Ki in experiment [1] was found to be 0.115 µM. In [7], the Activity is on record as 1. Also, the Cl - current change in experiment [2] turned out to be 0.45. Also, the ED50 was 14 mg/kg in experiment [8], above 30 mg/kg in [6], above 30 mg/kg in experiment [9] and 30 mg/kg in experiment [4]. Moreover, the TBPS shift in experiment [3] was 0.58.
Regarding `COc1ccc(-c2ncn3c2c(=O)n(C(C)C)c2c(Cl)cccc23)cc1`, affinity in [1] was put at a Ki of 0.0279 µM. The Activity in experiment [7] is on record as 0.91. In experiment [2], this compound came in with a Cl - current change of 1. The ED50 in [8] is above 30 mg/kg; in [6], above 30 mg/kg; in experiment [9] it was above 30 mg/kg; in experiment [4], 1.3 mg/kg. Also, in experiment [3], the TBPS shift worked out at 1.04.
On to `CC(C)n1c(=O)c2c(-c3noc(C4CC4)n3)ncn2c2ccccc21` [PANADIPLON], for which the Activity in [7] came out at 0.95. The ED50 in [8] was 6.6 mg/kg; in experiment [6], 1.7 mg/kg; in [9], above 30 mg/kg; in experiment [4] it was 1.6 mg/kg.
In [1], `CC(C)n1c(=O)c2c(-c3ccc(F)cc3)ncn2c2ccc(Cl)cc21` came in with a Ki of 1.69 µM. In experiment [2], this compound showed a Cl - current change of 0.03. In [3], the TBPS shift came to 0.14. Moreover, the ED50 in experiment [4] was above 50 mg/kg.
